Data on 1 protein can be found in ChEMBL document CHEMBL1123904, “Synthesis, structure, and biological activity of certain 2-deoxy-beta-D-ribo-hexopyranosyl nucleosides and nucleotides” (J Med Chem, 1987).

Substrate in series [1]: Nc1ncnc2c1ncn2C1CC(O)C(O)C(CO)O1
Put plainly: (§1) Kinetic parameters for adenosine deaminase (ADase) was determined. The procedure, abridged: (§2)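 Calf intestine adenosine deaminase; substrate and inhibitor kinetic parameters measured spectrophotometrically.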

Substrate in series [2]: Nc1nc(N)c2ncn(C3CC(O)C(O)C(CO)O3)c2n1
Described as §1. The method, boiled down: as §2

Substrate in series [3]: Nc1ncnc2c1ncn2[C@@H]1O[C@H](CO)[C@@H](O)[C@H]1O
The description is as §1. The procedure, abridged: as §2

B1: Adenosine deaminase (Bos taurus), P56658 (protein)
chain: MAQTPAFNKPKVELHVHLDGAIKPETILYYGRKRGIALPADTPEELQNIIGMDKPLSLPEFLAKFDYYMPAIAGCREAVKRIAYEFVEMKAKDGVVYVEVRYSPHLLANSKVEPIPWNQAEGDLTPDEVVSLVNQGLQEGERDFGVKVRSILCCMRHQPSWSSEVVELCKKYREQTVVAIDLAGDETIEGSSLFPGHVKAYAEAVKSGVHRTVHAGEVGSANVVKEAVDTLKTERLGHGYHTLEDATLYNRLRQENMHFEVCPWSSYLTGAWKPDTEHPVVRFKNDQVNYSLNTDDPLIFKSTLDTDYQMTKNEMGFTEEEFKRLNINAAKSSFLPEDEKKELLDLLYKAYGMPSPASAEQCL
B1: the Km stood at 57 µM in series [1], 900 µM in series [2] and 31 µM in series [3].
